Experimental data pooled from the literature.
Target: Serine/threonine-protein kinase 38 (STK38, Homo sapiens, UniProt Q15208)

Compound | read-out | action | technique | cell line | concentration | endpoint | value
Cc1cc(NC(=O)c2cccc(S(F)(F)(F)(F)F)c2)cc(-n2ccn3nc(-c4cccnc4)cc23)c1 | cell-free assay | – | competition with immobilised ligand | – | 1 µM | remaining binding | 92.3%
Cn1c2c(c3ccc(Cl)c(Cl)c31)C(C#N)C1(CCNCC1)NC2=O (racemic) | thermal stability | – | DSF | – | 10 µM | ΔTm | 0.4 °C
CN([C@@H]1CCc2c(CC(=O)O)c3cc(S(C)(=O)=O)ccc3n2C1)S(=O)(=O)c1ccc(F)cc1 | cell-free assay | – | competition with immobilised ligand | – | 1 µM | remaining binding | 85%
CCN1CCN(Cc2ccc(NC(=O)c3ccc(C)c(Oc4ccnc5[nH]ccc45)c3)cc2C(F)(F)F)CC1 | target engagement in cells | inhibitor | chemoproteomics | A-375 | 50 nM | inhibition | -11.4%
Cn1c2c(c3ccc(Cl)c(Cl)c31)C(C#N)C(C)(C)NC2=O (stereo not shown) | thermal stability | – | DSF | – | 10 µM | ΔTm | 0.1 °C
CCCOc1ccc([C@@H]2[C@@H](C(=O)O)[C@H](c3ccc4c(c3)OCO4)CN2CC(=O)Nc2c(CC)cccc2CC)cc1 | cell-free assay | – | competition with immobilised ligand | – | 1 µM | remaining binding | 83%
O=C1Nc2ccc(Cl)cc2C1=Cc1cc(Cl)c(O)c(Cl)c1 | cell-free assay | – | – | – | 0.5 µM | remaining signal | 85.4%
Nc1ncnc2occ(-c3ccc(NC(=O)Nc4cc(C(F)(F)F)ccc4F)cc3)c12 | cell-free assay | inhibitor | – | – | 20 µM | remaining signal | 31%
N#CC1c2c([nH]c3c(Cl)c(Cl)ccc23)C(=O)NC12CCCCC2 (racemic) | thermal stability | – | DSF | – | 10 µM | ΔTm | 0.6 °C
O=C(Nc1cnn(-c2csc(C(=O)NC3COC3)c2)c1)Nc1c(F)cccc1Cl | enzyme activity | inhibitor | – | – | 5 µM | remaining activity | 95.5%
CCN1CCC2(CC1)NC(=O)c1c(c3ccc(Cl)c(Cl)c3n1C)C2C#N (racemic) | thermal stability | – | DSF | – | 10 µM | ΔTm | 0.1 °C
COc1cc2c(N3CCN(C(=O)Nc4ccc(OC(C)C)cc4)CC3)ncnc2cc1OCCCN1CCCCC1 | cell-free assay | – | – | – | 0.5 µM | remaining signal | 99.1%
Cc1ccc(C(=O)Nc2ccc(CN3CCN(C)CC3)c(C(F)(F)F)c2)cc1C#Cc1cnc2cccnn12 | enzyme activity | inhibitor | – | – | 23.5 nM | remaining activity | 78%
CCC1(CC)NC(=O)c2c(c3ccc(Cl)c(Cl)c3n2C)C1C#N (stereo not shown) | thermal stability | – | DSF | – | 10 µM | ΔTm | 1.1 °C
c1ccc(N2CCN(Cc3nc4ccccc4[nH]3)CC2)nc1 | binding | – | competition with immobilised ligand | – | 1 µM | remaining binding | 89%
Cn1c2c(Cl)c(Cl)ccc2c2cc(N)[nH]c(=O)c21 | thermal stability | – | DSF | – | 10 µM | ΔTm | -0.2 °C
O=C(Nc1cnn(-c2csc(C(=O)NC3COC3)c2)c1)Nc1ccccc1Cl | enzyme activity | inhibitor | – | – | 5 µM | remaining activity | 99.2%
O=S(=O)(NC1CCC(c2cc(F)ccc2F)(S(=O)(=O)c2ccc(Cl)cc2)CC1)C(F)(F)F (stereo not shown) | cell-free assay | – | competition with immobilised ligand | – | 1 µM | remaining binding | 100%
CC/C(=N\NC(=O)NCc1cccc(O)c1)c1ccc(O)c(C)c1O | enzyme activity | inhibitor | – | – | 0.1 µM | inhibition | 18.8%
